The results in this text go back to ChEMBL document CHEMBL4665753, “Ecdysteroid Derivatives that Reverse P-Glycoprotein-Mediated Drug Resistance” (J Nat Prod, 2020).

For data set [1], the species on record is Homo sapiens. Description: Stimulation of P-gp ATPase activity (unknown origin) assessed as increase in ATP consumption at 10 uM relative to control. The following applies: filed as activator. An outline of the steps:
(§1)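 Luminescent P-gp-Glo assay on recombinant human P-gp in a membrane fraction (25 μg), with sodium orthovanadate (100 μM) as ATPase inhibitor. Reactions were started with 10 mM MgATP and stopped after 40 min with luciferase detection reagent; luminescence was read 60 min later. ATP consumption appears as lost luminescence. Activity is given as fold change versus untreated control, mean of three independent experiments.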

The nature of data set [2]: Cytotoxicity against human peripheral blood lymphocytes assessed as cell growth inhibition after 72 hrs in presence of PHA by MTT assay. The following applies: Lymphocyte. It counts as functional. The gist of the method:
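Lymphocytes from healthy-donor buffy coats were isolated by density-gradient centrifugation and incubated overnight in RPMI-1640 with 10% FBS. Nonadherent cells were reseeded at 5 × 10^5 cells/mL in medium with 2.5 μg/mL PHA so they would proliferate, then exposed to a range of compound concentrations for 72 h. Viability was read by MTT at 560 nm. GI50 was taken as 50% proliferation inhibition.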

A short description of data set [3]: Cytotoxicity against human peripheral blood lymphocytes assessed as cell growth inhibition after 72 hrs by MTT assay. In kind it is functional. The following applies: Lymphocyte. An outline of the steps: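 Resting, non-PHA-stimulated lymphocytes from healthy-donor buffy coats were isolated by density-gradient centrifugation and incubated overnight in RPMI-1640 with 10% FBS. Nonadherent cells were then seeded at 5 × 10^5 cells/mL with a range of compound concentrations for 72 h. Viability was read by MTT at 560 nm. GI50 was taken as 50% proliferation inhibition from log concentration plots.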
A general note: Tetrazolium assays rely on reduction of a dye to a coloured formazan, in cell work by metabolically active cells.

In data set [4] the target is ATP-dependent translocase ABCB1 (Homo sapiens, UniProt P08183). Description: Inhibition of ABCB1 in human […] cells after 2 hrs by Hoechst dye based flow cytometric analysis. In kind it is cell-based. An outline of the steps: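 Medulloblastoma DAOY cells were treated with compounds at 10 μM for 2 h. Cells (10^6/mL) were stained with 5 μg/mL Hoechst 33342 in αMEM with 2% FBS for 90 min at 37 °C, then with 2 μg/mL propidium iodide at 4 °C for 10 min. Side-population cells were gated on PI-negative events on a Hoechst red vs blue plot under UV excitation, acquiring at least 30 000 live events.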
For orientation: A flow cytometer gives signals particle by particle.

Data set [5] is filed under the species Homo sapiens. Description: Stimulation of P-gp ATPase activity (unknown origin) assessed as increase in ATP consumption at 1 uM relative to control. Conditions: filed as activator. The gist of the method: as §1
The test system of the next data set is CEM/VLB100. Kind of data set: Synergistic antiproliferative activity against human CEM/VLB100 cells assessed as reduction in cell viability at 1:10 test compound to vinblastine after 48 hrs by MTT assay.

The source made the active and inactive calls. The rule behind the calls is not given here. Some results are limits rather than exact numbers.

Chain of ATP-dependent translocase ABCB1 (P08183 whole entry): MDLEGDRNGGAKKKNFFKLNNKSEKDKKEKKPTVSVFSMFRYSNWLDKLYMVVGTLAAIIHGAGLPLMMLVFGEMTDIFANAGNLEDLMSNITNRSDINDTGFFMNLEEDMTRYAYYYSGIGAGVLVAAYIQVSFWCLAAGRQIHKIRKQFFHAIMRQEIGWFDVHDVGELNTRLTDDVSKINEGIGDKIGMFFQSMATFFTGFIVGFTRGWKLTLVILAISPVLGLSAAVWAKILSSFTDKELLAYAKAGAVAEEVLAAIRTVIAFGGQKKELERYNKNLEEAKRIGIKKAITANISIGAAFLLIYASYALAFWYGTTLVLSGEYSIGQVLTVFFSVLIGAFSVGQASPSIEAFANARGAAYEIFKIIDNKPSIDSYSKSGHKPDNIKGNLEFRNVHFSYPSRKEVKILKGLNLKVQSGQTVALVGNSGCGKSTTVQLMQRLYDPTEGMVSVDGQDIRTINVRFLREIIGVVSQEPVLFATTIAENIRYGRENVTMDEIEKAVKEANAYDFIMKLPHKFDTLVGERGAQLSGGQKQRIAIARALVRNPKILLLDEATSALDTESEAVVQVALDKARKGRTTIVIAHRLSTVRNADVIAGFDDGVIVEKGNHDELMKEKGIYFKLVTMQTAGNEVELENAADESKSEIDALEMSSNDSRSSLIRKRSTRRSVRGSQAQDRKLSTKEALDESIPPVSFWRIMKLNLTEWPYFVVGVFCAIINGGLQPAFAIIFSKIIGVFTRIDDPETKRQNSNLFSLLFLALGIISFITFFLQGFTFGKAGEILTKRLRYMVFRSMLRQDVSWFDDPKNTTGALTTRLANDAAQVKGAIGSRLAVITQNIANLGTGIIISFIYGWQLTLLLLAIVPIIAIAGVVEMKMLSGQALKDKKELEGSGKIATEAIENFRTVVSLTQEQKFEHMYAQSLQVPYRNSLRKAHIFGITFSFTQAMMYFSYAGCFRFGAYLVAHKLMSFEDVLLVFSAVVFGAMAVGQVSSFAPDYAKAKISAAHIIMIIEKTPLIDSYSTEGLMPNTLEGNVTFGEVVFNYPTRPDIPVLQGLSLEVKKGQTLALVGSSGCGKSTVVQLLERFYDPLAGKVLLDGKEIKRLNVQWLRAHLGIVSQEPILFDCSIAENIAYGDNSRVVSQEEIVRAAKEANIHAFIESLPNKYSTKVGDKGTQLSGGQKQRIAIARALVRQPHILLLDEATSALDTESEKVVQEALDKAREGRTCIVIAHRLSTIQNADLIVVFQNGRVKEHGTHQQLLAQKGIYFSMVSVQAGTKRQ

For the compound `COc1ccc(CCN(C)CCCC(C#N)(c2ccc(OC)c(OC)c2)C(C)C)cc1OC` (stereo unspecified), the fold change (FC) in the data set listed under Homo sapiens [1] turned out to be 4.
Take `CC(C)(O)CC[C@H]1OC2(CCCCC2)O[C@]1(C)[C@H]1CC[C@@]2(O)C3=CC(=O)[C@@H]4C[C@H]5OC6(CCCCC6)O[C@H]5C[C@]4(C)[C@H]3CC[C@]12C`: the GI50 (as a rule, the concentration that inhibits growth by half) amounted to 42.8 µM in data set [2] and 61.7 µM in data set [3]. For the same compound, the “inhibition (INH)” value in data set [4] is listed as “Active”. Further, the fold change (FC) in the data set listed under Homo sapiens [5] was 6. The result with CEM/VLB100 was Active.
For `CC(C)(O)CC[C@@H](OC(=O)c1ccccc1)[C@](C)(O)[C@H]1CC[C@@]2(O)C3=CC(=O)[C@@H]4C[C@@H](OC(=O)c5ccccc5)[C@@H](OC(=O)c5ccccc5)C[C@]4(C)[C@H]3CC[C@]12C`, the GI50 in data set [2] is 19.9 µM; in data set [3], greater than 100 µM. For the same compound, in data set [4], the “inhibition (INH)” value was “Active”. The result in the data set with CEM/VLB100 was Active. In the data set filed under Homo sapiens [1], the fold change (FC) came to 4.
